# Jurkat viability: cytotoxicity toward Jurkat T cells, primary screen, cytotoxicity control, cell-based, Jurkat E6.1, 60K MLSMR library | Jurkat E6.1 viability, ATP luminescence, 48 h | inhibition, % at 4 µM | actives 1.2% (n = 56,000) | AID 463, 2006;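 active = inhibition above the mean inhibition of all tested compounds plus 3 SD, cut at about 28% in these data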
# Hsp90 block: tumor Hsp90 inhibitors, primary screen, cell lysate, fluorescence polarization, NCI-N417 lysate; actives 0.35% (n = 64,000); Heat shock protein HSP 90-alpha (Homo sapiens), P07900; AID 429, 2006; inhibition, % at 30 µM; Cy3B-geldanamycin FP displacement;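 active = inhibition above 50%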
# JNK3 inh: JNK3 kinase activity inhibitors, primary screen, biochemical, human, purified enzyme. inhibition, % at 8 µM. HTS. actives 0.61% (n = 60,000); in the data active = inhibition above about 17%
# Target sequence (P53779 whole entry, looked up): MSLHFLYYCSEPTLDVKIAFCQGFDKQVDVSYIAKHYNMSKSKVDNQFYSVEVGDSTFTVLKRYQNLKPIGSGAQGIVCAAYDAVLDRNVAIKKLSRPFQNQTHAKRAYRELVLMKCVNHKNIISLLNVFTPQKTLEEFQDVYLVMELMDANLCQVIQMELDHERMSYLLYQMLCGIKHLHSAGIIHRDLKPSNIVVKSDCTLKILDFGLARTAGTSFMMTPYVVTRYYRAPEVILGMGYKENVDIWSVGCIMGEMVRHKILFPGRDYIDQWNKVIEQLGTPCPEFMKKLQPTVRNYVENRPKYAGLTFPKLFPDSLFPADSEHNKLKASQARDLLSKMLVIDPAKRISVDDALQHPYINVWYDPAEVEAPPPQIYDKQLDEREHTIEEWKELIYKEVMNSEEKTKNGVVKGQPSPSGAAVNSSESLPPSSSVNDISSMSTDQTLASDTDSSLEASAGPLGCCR
# HEK293 NFkB inh: inhibitors of PMA/ionomycin-induced NF-kB reporter, primary screen, antigen receptor NF-kB inhibitor project, cell-based, HEK-293 luciferase reporter, luminescence | HEK-293 NF-kB luciferase reporter | inhibition, % at 3 µM | actives 0.21% (n = 62,000) | AID 465, 2006;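 active = inhibition above the mean of all tested compounds plus 3 SD, cut at about 40% in these data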
#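 System – HEK-293 cells with stable firefly luciferase reporter driven by four HIV NF-kB elements · Doses – one dose, 3 µM · Schedule – 1 h compound pre-incubation, 16 h PMA/ionomycin at 37 °C · Technique – luminescence from luciferase substrate reagent · Measure – percent inhibition normalized per plate to DMSO and reference-inhibitor controls · Replicates – tested once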
# AP complement: alternative complement pathway inhibitors, primary screen, biochemical, ELISA, human serum, orthogonally pooled compounds. actives 0.08% (n = 62,000). inhibition, % at 5 µM. AID 1235, 2008. LPS-coated ELISA, C3 deposition; tested in compound mixtures;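 active = inhibition above 30% in each of the two pooled mixtures holding the compound, so the lower value exceeds 30%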
#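 Test system – human serum alternative complement pathway, C3 deposition on LPS-coated wells · Buffer or medium – diluted human serum in Mg2+-EGTA GVB++ · Compound dosing – 5 µM each compound, pools of ten, 50 µM per pool · Schedule – 1 h serum-compound exposure at 37 °C · Measured by – Anti-C3 ELISA, OD 450 nm · Read-out basis – percent inhibition of C3 deposition onto LPS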
# HER2 expr 66K: inhibitors of Her2 protein expression, primary screen, SKBR-3 cells, AlphaScreen, 66K library | Receptor tyrosine-protein kinase erbB-2 (Homo sapiens), P04626 | SKBR-3 HER2 protein level, 18-24 h; hits give low values | HER2 level % of control, % at 10 µM | actives 0.69% (n = 65,000);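 active = HER2 level under 5% of the carrier-only control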;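 note: lower value means stronger loss of Her2 protein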
# Hits are given with their value; n = inactive; x = no result shown. Only some compounds are listed: those with a hit (about 2.5% of all), similar ones and a draw of the others.
SMILES,Jurkat viability,Hsp90 block,JNK3 inh,HEK293 NFkB inh,AP complement,HER2 expr 66K
Cc1nn(-c2ccccc2)c(C)c1C(=O)Nc1nnc(-c2ccco2)o1,33,n,n,n,n,n
O=C1c2ccccc2CC1Sc1nnc(-c2ccccn2)o1 (stereo unspecified),n,n,n,n,n,n
C=CCNc1nc2c(c(=O)n(C)c(=O)n2C)n1CC,n,n,n,n,n,n
COc1ccc(CCNc2oc(COc3ccccc3F)nc2C#N)cc1,n,n,n,n,n,-29.9
CCOC(=O)N1CCC(NC(=O)c2ccc3c(c2)sc2nc(-c4ccccc4)cn23)CC1,n,n,n,n,n,n
O=C(Nc1nc2ccccc2[nH]1)c1ccccc1F,52,n,n,61,n,n
O=C(CSc1nc2cc(Cl)ccc2s1)N1CCN(C(=O)c2ccco2)CC1,n,n,n,n,n,n
O=C(Nc1ccccn1)C(NS(=O)(=O)c1cccc2nsnc12)c1ccccc1 (stereo unspecified),n,n,n,n,n,n
CC(C)C(=O)N(Cc1cc2ccccc2[nH]c1=O)C(C)(C)C,n,n,n,n,n,-26.7
Cc1cc(C(=O)Nc2c(C)nn(Cc3c(Cl)cccc3Cl)c2C)no1,n,n,n,n,n,n
Cc1ccc(CNC(=O)c2cc3c(-c4ccc(Cl)cc4)nn(C)c3s2)o1,n,n,n,n,n,-17.5
Cc1cc(C(=O)COC(=O)Cn2cnc3c2c(=O)n(C)c(=O)n3C)c(C)n1C,n,n,n,n,n,n
Cc1sc(NC(=O)c2ccco2)c(C(c2cccnc2)N2CCN(c3ccc(F)cc3)CC2)c1C (stereo unspecified),35,n,n,n,n,n
Cc1cc(NC(=O)NC2CCCN2S(=O)(=O)c2ccc(Cl)cc2)no1 (stereo unspecified),n,n,n,n,n,n
CCc1ccc(-c2nc(CN3CCC(C(=O)N4CCN(c5ccccn5)CC4)CC3)c(C)o2)cc1,n,n,n,n,n,n
O=C(O)C1CC=CCC1C(=O)Nc1ccc(S(=O)(=O)N2CCCc3ccccc32)cc1 (stereo unspecified),35.1,n,n,n,n,n
CC(C)c1ccccc1OCCNS(C)(=O)=O,n,n,n,n,n,n
CCN(CCNC(=O)C1CCN(Cc2nc(-c3cccc(Cl)c3)oc2C)CC1)c1ccccc1,n,n,n,n,n,-12.7
CCc1cc(=O)oc2cc(C)cc(OC(=O)c3ccco3)c12,n,n,20,n,n,n
N#C/C(=C\c1c[nH]c2ccccc12)C(=O)c1ccc(O)c(O)c1,x,71.5,x,x,x,x
COC(=O)c1c(C)[nH]c(C)c1C(=O)c1ccccc1Cc1ccccc1,x,n,x,x,x,x
COc1ccc(OCCn2c(=N)n(CCO)c3ccccc32)cc1,n,n,n,n,n,n
CN1C2CC(OC(=O)[C@H](CO)c3ccccc3)CC1C1OC12 (stereo partly specified),x,n,x,x,x,x
c1ccc(OCCCCn2cnc3ccccc32)cc1,32.6,n,n,n,n,n
CCCCn1c2c(c(=N)c3c1CCC3)CCC2,68.7,n,n,n,n,n
SMILES,Jurkat viability,Hsp90 block,JNK3 inh,HEK293 NFkB inh,AP complement,HER2 expr 66K
CCOc1ccccc1C1CC(=O)Nc2cc3c(cc21)OCCO3 (stereo unspecified),95,n,n,n,n,n
CC(=O)C(C(C)=O)c1c(Cl)c(O)c(O)c2c(C(=O)c3ccccc3)coc12,49.3,n,n,n,n,n
Cc1oc(-c2ccc(Cl)cc2)nc1CN1CCCC(C(=O)N2CCN(C(=O)c3ccco3)CC2)C1 (stereo unspecified),61.9,n,n,n,n,n
CCCOc1ccccc1C1CC(=O)Nc2cc3c(cc21)OCCO3 (stereo unspecified),98,n,n,47,n,n
CCOC(=O)c1[nH]c2c(c1C)C(=O)CC(c1ccc(F)cc1)C2 (stereo unspecified),95.4,n,n,n,n,n
COc1cc(C2C(C#N)=C(N)Oc3cc(O)ccc32)cc2c1OCO2 (stereo unspecified),n,n,n,n,n,n
O=C(CCn1cnc2ccccc2c1=O)Nc1ccc(S(=O)(=O)N2CCCC2)cc1,n,n,26.6,n,n,n
CNc1nc2c(c(=O)n(C)c(=O)n2C)n1Cc1ccccc1,44.6,n,n,n,n,n
CN1CCN(CC(=O)N(C)c2nc(-c3ccccc3)cs2)CC1,n,n,n,n,n,n
Cc1cc(N)c2ccccc2[n+]1CCCCCCCCCCCCCC[n+]1c(C)cc(N)c2ccccc21,x,n,x,x,x,x
Cc1ccc(S(=O)(=O)CCC(=O)c2ccc(O)cc2O)cc1,n,n,n,n,n,-7.3
N#CCCC12CCCCC1=Nc1ccccc12 (stereo unspecified),n,n,19.0,n,n,n
O=C(NC1CCCC1)c1cccnc1N1CCCCCC1,n,n,33.7,n,n,n
Cn1nnnc1SCc1ccc(C(=O)Nc2nccs2)cc1,n,n,19.9,n,n,n
Cn1c(NCC(O)c2ccccc2)nc2c1c(=O)n(Cc1ccc(Cl)cc1)c(=O)n2C (stereo unspecified),x,n,n,x,n,-28.3
N=c1ccn(Cc2ccc(Cl)c(Cl)c2)cc1,30,n,n,n,n,n
Cc1ccc(-n2c(-c3ccncc3)nnc2-c2cccs2)cc1,n,n,n,n,n,n
CCOCCCn1c(C)nc2c(c1=O)c1nc3ccccc3nc1n2CCC1=CCCCC1,n,n,n,n,n,-22
C#CC(N)CCC(=O)O (stereo unspecified),x,n,x,x,x,x
Cc1sc(NC(=O)c2ccco2)nc1-c1ccc2c(c1)CC(C)N2C(=O)C1CC1 (stereo unspecified),64,n,n,n,n,n
CCCN1CCCc2cc(CN)ccc21,n,79.6,n,n,n,n
CC(=O)c1cn(CC(=O)Nc2ccccc2)c2ccccc12,37.2,n,n,n,n,n
CCOc1ccccc1NC(=O)c1ccccc1-c1nc(-c2ccccc2OC)no1,n,n,n,n,n,n
COC(=O)c1ccccc1NS(=O)(=O)c1cn(C)c(=O)n(C)c1=O,n,n,n,n,n,n

# Screening results (PubChem BioAssay)
